Reference: ChEMBL document CHEMBL1145439, “Fluorine-18-labeled benzamide analogues for imaging the sigma2 receptor status of solid tumors with positron emission tomography” (J Med Chem, 2007)

Experiments:
[1] = Displacement of [3H]DTG from sigma 2 receptor in rat liver membrane after 120 mins; assay type: cell membranes
In short: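 Rat liver membranes (~300 µg protein) incubated with ~5 nM [3H]DTG plus 1 µM (+)-pentazocine to mask σ1 sites, 120 min at room temperature; 10 µM haloperidol defines nonspecific binding; filtration and scintillation counting. One-site nonlinear regression IC50, converted to Ki by Cheng-Prusoff; mean ± SEM.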

[2] = Selectivity for rat liver sigma 2 receptor over guinea pig brain sigma 1 receptor
Heart [3] = experiment: Biodistribution in heart of mouse EMT6 tumor bearing BALB/c mouse at 10 to 20 uCi after 5 mins; assay type: ADME, organism-based; details: in vivo
In short: (§1)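 EMT-6 cells (5×10^5 in 100 µL PBS) implanted s.c. in scapular region of female Balb/c mice (~2 months, 17-22 g); studied 7-10 days later at ~0.2 cm3 tumor. 18F tracer 10-20 µCi in 100-150 µL saline via tail vein; ≥4 mice per time point; tissue removed at sacrifice, weighed, gamma-counted; %ID/g calculated.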

Blood [4] = experiment: Biodistribution in blood of mouse EMT6 tumor bearing BALB/c mouse at 10 to 20 uCi after 30 mins; assay type: ADME, organism-based; details: in vivo, 0.5 h; in short: as §1
Blood [5] = experiment: Biodistribution in blood of mouse EMT6 tumor bearing BALB/c mouse at 10 to 20 uCi after 60 mins; assay type: ADME, organism-based; details: in vivo, 1 h; in short: as §1
Adipose tissue [6] = experiment: Biodistribution in fat of mouse EMT6 tumor bearing BALB/c mouse at 10 to 20 uCi after 120 mins; assay type: ADME, organism-based; details: in vivo, 2 h; in short: as §1
Lung [7] = experiment: Biodistribution in lung of mouse EMT6 tumor bearing BALB/c mouse at 10 to 20 uCi after 30 mins; assay type: ADME, organism-based; details: in vivo, 0.5 h; in short: as §1
Heart [8] = experiment: Biodistribution in heart of EMT6 tumor bearing BALB/c mouse at 10 to 20 uCi after 120 mins; assay type: ADME, organism-based; details: in vivo, 2 h; in short: as §1
Muscle tissue [9] = experiment: Biodistribution in muscle of mouse EMT6 tumor bearing BALB/c mouse at 10 to 20 uCi after 30 mins; assay type: ADME, organism-based; details: in vivo, 0.5 h; in short: as §1
EMT6 [10] = experiment: Biodistribution in tumor of mouse EMT6 tumor bearing BALB/c mouse at 10 to 20 uCi after 120 mins; assay type: ADME, organism-based; details: emt6, 2 h; in short: as §1
Bone [11] = experiment: Biodistribution in bone of mouse EMT6 tumor bearing BALB/c mouse at 10 to 20 uCi after 60 mins; assay type: ADME, organism-based, Bone element; details: in vivo, 1 h; in short: as §1
Brain [12] = experiment: Biodistribution in brain of mouse EMT6 tumor bearing BALB/c mouse at 10 to 20 uCi after 120 mins; assay type: ADME, organism-based; details: in vivo, 2 h; in short: as §1
Kidney [13] = experiment: Biodistribution in kidney of mouse EMT6 tumor bearing BALB/c mouse at 10 to 20 uCi after 30 mins; assay type: ADME, organism-based; details: in vivo, 0.5 h; in short: as §1
Blood [14] = experiment: Biodistribution in blood of mouse EMT6 tumor bearing BALB/c mouse at 10 to 20 uCi after 5 mins; assay type: ADME, organism-based; details: in vivo; in short: as §1
Liver [15] = experiment: Biodistribution in liver of mouse EMT6 tumor bearing BALB/c mouse at 10 to 20 uCi after 60 mins; assay type: ADME, organism-based; details: in vivo, 1 h; in short: as §1
Liver [16] = experiment: Biodistribution in liver of mouse EMT6 tumor bearing BALB/c mouse at 10 to 20 uCi after 120 mins; assay type: ADME, organism-based; details: in vivo, 2 h; in short: as §1
Lung [17] = experiment: Biodistribution in lung of mouse EMT6 tumor bearing BALB/c mouse at 10 to 20 uCi after 60 mins; assay type: ADME, organism-based; details: in vivo, 1 h; in short: as §1
Muscle tissue [18] = experiment: Biodistribution in muscle of mouse EMT6 tumor bearing BALB/c mouse at 10 to 20 uCi after 120 mins; assay type: ADME, organism-based; details: in vivo, 2 h; in short: as §1
Liver [19] = experiment: Biodistribution in liver of mouse EMT6 tumor bearing BALB/c mouse at 10 to 20 uCi after 5 mins; assay type: ADME, organism-based; details: in vivo; in short: as §1
Lung [20] = experiment: Biodistribution in lung of mouse EMT6 tumor bearing BALB/c mouse at 10 to 20 uCi after 5 mins; assay type: ADME, organism-based; details: in vivo; in short: as §1
Kidney [21] = experiment: Biodistribution in kidney of mouse EMT6 tumor bearing BALB/c mouse at 10 to 20 uCi after 60 mins; assay type: ADME, organism-based; details: in vivo, 1 h; in short: as §1
Adipose tissue [22] = experiment: Biodistribution in fat of mouse EMT6 tumor bearing BALB/c mouse at 10 to 20 uCi after 30 mins; assay type: ADME, organism-based; details: in vivo, 0.5 h; in short: as §1
EMT6 [23] = experiment: Biodistribution in tumor of EMT6 tumor bearing BALB/c mouse 10 to 20 uCi after 30 mins; assay type: ADME, organism-based; details: emt6, 0.5 h; in short: as §1
Blood [24] = experiment: Biodistribution in blood of mouse EMT6 tumor bearing BALB/c mouse at 10 to 20 uCi after 120 mins; assay type: ADME, organism-based; details: in vivo, 2 h; in short: as §1
EMT6 [25] = experiment: Biodistribution in tumor of mouse EMT6 tumor bearing BALB/c mouse at 10 to 20 uCi after 5 mins; assay type: ADME, organism-based; details: emt6, 5 min; in short: as §1
Muscle tissue [26] = experiment: Biodistribution in muscle of mouse EMT6 tumor bearing BALB/c mouse at 10 to 20 uCi after 60 mins; assay type: ADME, organism-based; details: in vivo, 1 h; in short: as §1
Brain [27] = experiment: Biodistribution in brain of EMT6 tumor bearing BALB/c mouse at 10 to 20 uCi after 30 mins; assay type: ADME, organism-based; details: in vivo, 0.5 h; in short: as §1
Liver [28] = experiment: Biodistribution in liver of mouse EMT6 tumor bearing BALB/c mouse at 10 to 20 uCi after 30 mins; assay type: ADME, organism-based; details: in vivo, 0.5 h; in short: as §1
Adipose tissue [29] = experiment: Biodistribution in fat of mouse EMT6 tumor bearing BALB/c mouse at 10 to 20 uCi after 5 mins; assay type: ADME, organism-based; details: in vivo; in short: as §1
Bone [30] = experiment: Biodistribution in bone of mouse EMT6 tumor bearing BALB/c mouse at 10 to 20 uCi after 5 mins; assay type: ADME, organism-based, Bone element; details: in vivo; in short: as §1
Kidney [31] = experiment: Biodistribution in kidney of mouse EMT6 tumor bearing BALB/c mouse at 10 to 20 uCi after 120 mins; assay type: ADME, organism-based; details: in vivo, 2 h; in short: as §1
Bone [32] = experiment: Biodistribution in bone of mouse EMT6 tumor bearing BALB/c mouse at 10 to 20 uCi after 120 mins; assay type: ADME, organism-based, Bone element; details: in vivo, 2 h; in short: as §1
EMT6 [33] = experiment: Biodistribution in tumor of mouse EMT6 tumor bearing BALB/c mouse at 10 to 20 uCi after 60 mins; assay type: ADME, organism-based; details: emt6, 1 h; in short: as §1
Brain [34] = experiment: Biodistribution in brain of EMT6 tumor bearing BALB/c mouse at 10 to 20 uCi after 5 mins; assay type: ADME, organism-based; details: in vivo; in short: as §1
Bone [35] = experiment: Biodistribution in bone of mouse EMT6 tumor bearing BALB/c mouse at 10 to 20 uCi after 30 mins; assay type: ADME, organism-based, Bone element; details: in vivo, 0.5 h; in short: as §1
Kidney [36] = experiment: Biodistribution in kidney of mouse EMT6 tumor bearing BALB/c mouse at 10 to 20 uCi after 5 mins; assay type: ADME, organism-based; details: in vivo; in short: as §1
Lung [37] = experiment: Biodistribution in lung of mouse EMT6 tumor bearing BALB/c mouse at 10 to 20 uCi after 120 mins; assay type: ADME, organism-based; details: in vivo, 2 h; in short: as §1
Adipose tissue [38] = experiment: Biodistribution in fat of mouse EMT6 tumor bearing BALB/c mouse at 10 to 20 uCi after 60 mins; assay type: ADME, organism-based; details: in vivo, 1 h; in short: as §1
Brain [39] = experiment: Biodistribution in brain of EMT6 tumor bearing BALB/c mouse at 10 to 20 uCi after 60 mins; assay type: ADME, organism-based; details: in vivo, 1 h; in short: as §1
Heart [40] = experiment: Biodistribution in heart of mouse EMT6 tumor bearing BALB/c mouse at 10 to 20 uCi after 60 mins; assay type: ADME, organism-based; details: in vivo, 1 h; in short: as §1
Heart [41] = experiment: Biodistribution in heart of mouse EMT6 tumor bearing BALB/c mouse at 10 to 20 uCi after 30 mins; assay type: ADME, organism-based; details: in vivo, 0.5 h; in short: as §1
Muscle tissue [42] = experiment: Biodistribution in muscle of EMT6 tumor bearing BALB/c mouse at 10 to 20 uCi after 5 mins; assay type: ADME, organism-based; details: in vivo; in short: as §1

COc1cc2c(cc1OC)CN(CCCCNC(=O)c1cc(I)ccc1OCCF)CC2
Ki [1]: 1.06 nM

COc1cc2c(cc1OC)CN(CCCCNC(=O)c1cc(I)cc(OC)c1OCCF)CC2
Ki [1]: 0.26 nM | Ratio Ki [2]: 8190

COc1cc2c(cc1OC)CN(CCCCNC(=O)c1cc(I)ccc1OCC[18F])CC2
Drug uptake (Heart [3]): 3.22 % ID/g | Drug uptake (Blood [4]): 4.3 % ID/g | Drug uptake (Blood [5]): 3.39 % ID/g | Drug uptake (Adipose tissue [6]): 0.44 % ID/g | Drug uptake (Lung [7]): 4.07 % ID/g | Drug uptake (Heart [8]): 1 % ID/g | Drug uptake (Muscle tissue [9]): 1.12 % ID/g | Drug uptake (EMT6 [10]): 1.92 % ID/g | Drug uptake (Bone [11]): 0.99 % ID/g | Drug uptake (Brain [12]): 0.37 % ID/g | Drug uptake (Kidney [13]): 17.43 % ID/g | Drug uptake (Blood [14]): 4.6 % ID/g | Drug uptake (Liver [15]): 7.31 % ID/g | Drug uptake (Liver [16]): 4.25 % ID/g | Drug uptake (Lung [17]): 2.34 % ID/g | Drug uptake (Muscle tissue [18]): 0.6 % ID/g | Drug uptake (Liver [19]): 37.26 % ID/g | Drug uptake (Lung [20]): 9.71 % ID/g | Drug uptake (Kidney [21]): 9.36 % ID/g | Drug uptake (Adipose tissue [22]): 1.04 % ID/g | Drug uptake (EMT6 [23]): 2.81 % ID/g | Drug uptake (Blood [24]): 1.92 % ID/g | Drug uptake (EMT6 [25]): 2.54 % ID/g | Drug uptake (Muscle tissue [26]): 0.83 % ID/g | Drug uptake (Brain [27]): 0.44 % ID/g | Drug uptake (Liver [28]): 17.35 % ID/g | Drug uptake (Adipose tissue [29]): 2.32 % ID/g | Drug uptake (Bone [30]): 2.59 % ID/g | Drug uptake (Kidney [31]): 3.92 % ID/g | Drug uptake (Bone [32]): 1.67 % ID/g | Drug uptake (EMT6 [33]): 2.72 % ID/g | Drug uptake (Brain [34]): 0.55 % ID/g | Drug uptake (Bone [35]): 1.31 % ID/g | Drug uptake (Kidney [36]): 36.07 % ID/g | Drug uptake (Lung [37]): 1.36 % ID/g | Drug uptake (Adipose tissue [38]): 0.62 % ID/g | Drug uptake (Brain [39]): 0.36 % ID/g | Drug uptake (Heart [40]): 1.61 % ID/g | Drug uptake (Heart [41]): 2.37 % ID/g | Drug uptake (Muscle tissue [42]): 1.52 % ID/g
